15 compounds from ChEMBL document CHEMBL1125152, “Design, synthesis, testing, and quantitative structure-activity relationship analysis of substituted salicylaldehyde Schiff bases of 1-amino-3-hydroxyguanidine tosylate as new antiviral agents against coronavirus” (1990) can be followed below.

The subject of the assay is Murine hepatitis virus. Description: Dose required to inhibit the growth of mouse hepatitis virus (MHV) in infected mouse astrocytoma (DBT) cells using plaque assay. It counts as functional. Summed up:
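DBT monolayers infected with MHV at MOI 1 to 5, adsorbed 1 h at room temperature, then given MEM with 5% FCS plus compound (final 0.97 to 3030 μM, 0.15% DMSO) at 37 °C. Media harvested 18 h postinfection and titred by plaque assay on DBT cells (0.75% agarose overlay, 48 h, neutral red). Run in duplicate. % inhibition = (1 − T/C) × 100; TCID50 by probit analysis.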
One may read the EC50 as the concentration needed to bring the measured effect to its halfway point. A low value points to higher potency in that assay. Compound `Cc1ccc(S(=O)(=O)O)cc1.N/C(=N\O)N/N=C/c1ccc2ccccc2n1` showed an EC50 of 39.3 µM.
Regarding `Cc1ccc(S(=O)(=O)O)cc1.N/C(=N\O)N/N=C/c1cc(Br)cc(Br)c1O`, the EC50 worked out at 9.5 µM.
In the case of `Cc1ccc(S(=O)(=O)O)cc1.N/C(=N\O)N/N=C/c1nccc2ccccc12` it was 47.7 µM; in that of `Cc1ccc(S(=O)(=O)O)cc1.N/C(=N\O)N/N=C/c1cc(O)c(O)c(O)c1`, 150 µM; in that of `Cc1ccc(S(=O)(=O)O)cc1.N/C(=N\O)N/N=C/c1ccccc1O`, 76 µM.
In the case of `Cc1ccc(S(=O)(=O)O)cc1.N/C(=N\O)N/N=C/c1ncccc1O` it was 89.9 µM; in that of `Cc1ccc(S(=O)(=O)O)cc1.N/C(=N\O)N/N=C/c1c2ccccc2c(Cl)c2ccccc12`, 7.12 µM; in that of `Cc1ccc(S(=O)(=O)O)cc1.N/C(=N\O)N/N=C/c1c(O)cc(O)cc1O`, 18.1 µM.
`Cc1ccc(S(=O)(=O)O)cc1.N/C(=N\O)N/N=C/c1cc([N+](=O)[O-])cc([N+](=O)[O-])c1O` showed an EC50 of 273 µM. Against the preceding compound, the EC50 is about 15-fold higher.
Regarding `Cc1ccc(S(=O)(=O)O)cc1.N/C(=N\O)N/N=C/c1cc2c(cc1Cl)OCO2`, the EC50 was 9.14 µM.
The figure for `Cc1ccc(S(=O)(=O)O)cc1.N/C(=N\O)N/N=C/c1ccc2c(c1)OCCO2` is 46.1 µM; for `Cc1ccc(S(=O)(=O)O)cc1.Cc1ncc(COP(=O)(O)O)c(/C=N/N=C(/N)NO)c1O` it is 40.8 µM.
With `Cc1ccc(S(=O)(=O)O)cc1.N/C(=N\O)N/N=C/c1ccc(O)c(O)c1O`, the EC50 was 183 µM.
With `C=CCc1cccc(/C=N/N/C(N)=N/O)c1O.Cc1ccc(S(=O)(=O)O)cc1`, the EC50 came to 3.42 µM.
Regarding `Cc1ccc(S(=O)(=O)O)cc1.N/C(=N\O)N/N=C/c1cc(Cl)cc(Cl)c1O`, the EC50 worked out at 9.54 µM.
